Converted amounts (≈) assume the structure as drawn.
Key:
Streptococcus pneumoniae [1] = experiment: Antibacterial activity against wild-type Streptococcus pneumoniae R6 by standardized agar doubling dilution method in presence of 50 uM sodium orthovanadate efflux pump inhibitor
Streptococcus pneumoniae [2] = experiment: Antibacterial activity against Streptococcus pneumoniae M308 overexpressing patA, patB and inactivated patB with single mutation by standardized agar doubling dilution method; format: functional
Procedure, shortened: (§1)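 MICs determined by BSAC standardized agar doubling dilution. Strains were grown in brain heart infusion broth for 24 h at 37°C in 5% CO2. Inhibitor arms had reserpine at 20 μg/ml or sodium orthovanadate at 50 μM in the agar. Mutants were made by transforming magellan2 insertion amplimers into clinical isolates and selecting on spectinomycin 100 mg/liter, with a no-DNA spontaneous-mutation control.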

Streptococcus pneumoniae [3] = experiment: Antibacterial activity against Streptococcus pneumoniae M46B overexpressing patA, patB and inactivated patB with single mutation by standardized agar doubling dilution method in presence of 20 ug/ml reserpine efflux pump inhibitor; format: functional
Procedure, shortened: (§2)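 MICs were determined by BSAC agar doubling dilution in the presence of reserpine at 20 μg/ml. Strains were grown in BHI broth for 24 h at 37°C in 5% CO2, with R6 as control. Synergy was defined as an MIC drop of ≥2 dilutions with the inhibitor.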

Streptococcus pneumoniae [4] = experiment: Antibacterial activity against fluoroquinolone-resistant Streptococcus pneumoniae M83 FQ-R overexpressing patA, patB by standardized agar doubling dilution method in presence of 20 ug/ml reserpine efflux pump inhibitor; format: functional
Procedure, shortened: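 Clinical S. pneumoniae isolates grown in BHI broth 24 h at 37°C in 5% CO2. MICs by agar doubling dilution per BSAC guidelines, alone or with efflux inhibitor reserpine (20 μg/ml) or sodium orthovanadate (50 μM). Synergy defined as ≥2-dilution MIC reduction in presence of inhibitor.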

Streptococcus pneumoniae [5] = experiment: Antibacterial activity against fluoroquinolone, dye-resistant Streptococcus pneumoniae M42 overexpressing patA, patB by standardized agar doubling dilution method in presence of 20 ug/ml reserpine efflux pump inhibitor; format: functional
Procedure, shortened: (§3)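 MIC by agar doubling dilution following BSAC guidelines. Strains grown in brain heart infusion broth 24 h at 37°C in 5% CO2. Where an efflux pump inhibitor applies, MIC redetermined with reserpine at 20 μg/ml or sodium orthovanadate at 50 μM. Synergy taken as a fall in MIC of ≥2 dilutions with inhibitor present. Dye resistance defined relative to R6 (both dyes ≥2 dilutions higher).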

Streptococcus pneumoniae [6] = experiment: Antibacterial activity against fluoroquinolone, dye-resistant Streptococcus pneumoniae M42 overexpressing patA, patB by standardized agar doubling dilution method; format: functional
Procedure, shortened: as §3

Streptococcus pneumoniae [7] = experiment: Antibacterial activity against Streptococcus pneumoniae M316 overexpressing patA, patB and inactivated patA with single mutation by standardized agar doubling dilution method in presence of 20 ug/ml reserpine efflux pump inhibitor; format: functional
Procedure, shortened: as §2

Streptococcus pneumoniae [8] = experiment: Antibacterial activity against Streptococcus pneumoniae M307 overexpressing patA, patB and inactivated patB with single mutation by standardized agar doubling dilution method in presence of 20 ug/ml reserpine efflux pump inhibitor; format: functional
Procedure, shortened: as §1

Streptococcus pneumoniae [9] = experiment: Antibacterial activity against Streptococcus pneumoniae M87A overexpressing patA, patB and inactivated patA with single mutation by standardized agar doubling dilution method; format: functional
Procedure, shortened: (§4)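 MICs were determined by agar doubling dilution following BSAC guidelines, with no efflux inhibitor. Strains were grown in brain heart infusion broth for 24 h at 37°C in 5% CO2. Species identity was confirmed by Gram stain, optochin sensitivity and capsule test. Control strain R6 was tested alongside.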

Streptococcus pneumoniae [10] = experiment: Antibacterial activity against dye-resistant Streptococcus pneumoniae by standardized agar doubling dilution method in presence of 50 uM sodium orthovanadate efflux pump inhibitor; format: functional
Procedure, shortened: as §3

Streptococcus pneumoniae [11] = experiment: Antibacterial activity against Streptococcus pneumoniae M301 overexpressing patA, patB and inactivated patA with single mutation by standardized agar doubling dilution method in presence of 20 ug/ml reserpine efflux pump inhibitor; format: functional
Procedure, shortened: as §1

Streptococcus pneumoniae [12] = experiment: Antibacterial activity against Streptococcus pneumoniae M311B overexpressing patA, patB and inactivated patB with single mutation by standardized agar doubling dilution method in presence of 50 uM sodium orthovanadate efflux pump inhibitor; format: functional
Procedure, shortened: as §1

Streptococcus pneumoniae [13] = experiment: Antibacterial activity against fluoroquinolone, dye-resistant Streptococcus pneumoniae M296 overexpressing patA, patB by standardized agar doubling dilution method; format: functional
Procedure, shortened: as §3

Streptococcus pneumoniae [14] = experiment: Antibacterial activity against fluoroquinolone, dye-susceptible Streptococcus pneumoniae by standardized agar doubling dilution method in presence of 50 uM sodium orthovanadate efflux pump inhibitor; format: functional
Procedure, shortened: as §3

Streptococcus pneumoniae [15] = experiment: Antibacterial activity against Streptococcus pneumoniae M304 overexpressing patA, patB and inactivated patA with single mutation by standardized agar doubling dilution method; format: functional
Procedure, shortened: as §1

Streptococcus pneumoniae [16] = experiment: Antibacterial activity against Streptococcus pneumoniae M46A overexpressing patA, patB and inactivated patA with single mutation by standardized agar doubling dilution method in presence of 20 ug/ml reserpine efflux pump inhibitor; format: functional
Procedure, shortened: as §2

Streptococcus pneumoniae [17] = experiment: Antibacterial activity against Streptococcus pneumoniae M55B overexpressing patA, patB and inactivated patB with single mutation by standardized agar doubling dilution method in presence of 20 ug/ml reserpine efflux pump inhibitor; format: functional
Procedure, shortened: as §2

Streptococcus pneumoniae [18] = experiment: Antibacterial activity against Streptococcus pneumoniae M45B overexpressing patA, patB and inactivated patB with single mutation by standardized agar doubling dilution method; format: functional
Procedure, shortened: as §4

Streptococcus pneumoniae [19] = experiment: Antibacterial activity against Streptococcus pneumoniae M300 overexpressing patA, patB and inactivated patA with single mutation by standardized agar doubling dilution method in presence of 20 ug/ml reserpine efflux pump inhibitor; format: functional
Procedure, shortened: as §1

Streptococcus pneumoniae [20] = experiment: Antibacterial activity against Streptococcus pneumoniae M50A overexpressing patA, patB and inactivated patA with single mutation by standardized agar doubling dilution method in presence of 20 ug/ml reserpine efflux pump inhibitor; format: functional
Procedure, shortened: as §2

Streptococcus pneumoniae [21] = experiment: Antibacterial activity against fluoroquinolone, dye-susceptible Streptococcus pneumoniae M295 S overexpressing patA, patB by standardized agar doubling dilution method in presence of 50 uM sodium orthovanadate efflux pump inhibitor; format: functional
Procedure, shortened: (§5)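 MIC by agar doubling dilution per BSAC guidelines; strains pregrown in brain heart infusion broth 24 h, 37°C, 5% CO2. MICs measured alone and with efflux pump inhibitors reserpine (20 μg/ml) or sodium orthovanadate (50 μM); synergy defined as ≥2-dilution MIC reduction in presence of inhibitor.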

Streptococcus pneumoniae [22] = experiment: Antibacterial activity against fluoroquinolone, dye-resistant Streptococcus pneumoniae M74 overexpressing patA, patB by standardized agar doubling dilution method in presence of 50 uM sodium orthovanadate efflux pump inhibitor; format: functional
Procedure, shortened: as §3

Streptococcus pneumoniae [23] = experiment: Antibacterial activity against Streptococcus pneumoniae M45A overexpressing patA, patB and inactivated patA with single mutation by standardized agar doubling dilution method; format: functional
Procedure, shortened: as §4

Streptococcus pneumoniae [24] = experiment: Antibacterial activity against Streptococcus pneumoniae M50B overexpressing patA, patB and inactivated patB with single mutation by standardized agar doubling dilution method in presence of 20 ug/ml reserpine efflux pump inhibitor; format: functional
Procedure, shortened: as §2

Streptococcus pneumoniae [25] = experiment: Antibacterial activity against fluoroquinolone, dye-resistant Streptococcus pneumoniae M297 overexpressing patA, patB by standardized agar doubling dilution method in presence of 50 uM sodium orthovanadate efflux pump inhibitor; format: functional
Procedure, shortened: as §3

Streptococcus pneumoniae [26] = experiment: Antibacterial activity against Streptococcus pneumoniae M302 overexpressing patA, patB and inactivated patA with single mutation by standardized agar doubling dilution method; format: functional
Procedure, shortened: as §1

Streptococcus pneumoniae [27] = experiment: Antibacterial activity against Streptococcus pneumoniae M45A overexpressing patA, patB and inactivated patA with single mutation by standardized agar doubling dilution method in presence of 20 ug/ml reserpine efflux pump inhibitor; format: functional
Procedure, shortened: as §2

Streptococcus pneumoniae [28] = experiment: Antibacterial activity against fluoroquinolone-resistant Streptococcus pneumoniae M100 FQ-R overexpressing patA, patB by standardized agar doubling dilution method; format: functional
Procedure, shortened: as §5

| Structure (SMILES) | MIC (Streptococcus pneumoniae [1]) | MIC (Streptococcus pneumoniae [2]) | MIC (Streptococcus pneumoniae [3]) | MIC (Streptococcus pneumoniae [4]) | MIC (Streptococcus pneumoniae [5]) | MIC (Streptococcus pneumoniae [6]) | MIC (Streptococcus pneumoniae [7]) | MIC (Streptococcus pneumoniae [8]) | MIC (Streptococcus pneumoniae [9]) | MIC90 (Streptococcus pneumoniae [10]) | MIC (Streptococcus pneumoniae [11]) | MIC (Streptococcus pneumoniae [12]) | MIC (Streptococcus pneumoniae [13]) | MIC90 (Streptococcus pneumoniae [14]) | MIC (Streptococcus pneumoniae [15]) | MIC (Streptococcus pneumoniae [16]) | MIC (Streptococcus pneumoniae [17]) | MIC (Streptococcus pneumoniae [18]) | MIC (Streptococcus pneumoniae [19]) | MIC (Streptococcus pneumoniae [20]) | also measured |
| --- | --- | --- | --- | --- | --- | --- | --- | --- | --- | --- | --- | --- | --- | --- | --- | --- | --- | --- | --- | --- | --- |
| O=C(O)c1cn(C2CC2)c2cc(N3CCNCC3)c(F)cc2c1=O [CIPROFLOXACIN] | 0.25 µg/mL | 2 µg/mL (≈ 6.04 µM) | 0.12 µg/mL | 64 µg/mL | 32 µg/mL | 64 µg/mL (≈ 193 µM) | 8 µg/mL | 8 µg/mL | 8 µg/mL (≈ 24.1 µM) | 0.5 µg/mL | 8 µg/mL | 4 µg/mL | 2 µg/mL (≈ 6.04 µM) | 0.5 µg/mL | 4 µg/mL (≈ 12.1 µM) | 0.12 µg/mL | 2 µg/mL | 1 µg/mL (≈ 3.02 µM) | 2 µg/mL | 4 µg/mL | MIC (Streptococcus pneumoniae [21]): 0.25 µg/mL; MIC (Streptococcus pneumoniae [22]): 64 µg/mL; MIC (Streptococcus pneumoniae [23]): 1 µg/mL (≈ 3.02 µM); MIC (Streptococcus pneumoniae [24]): 4 µg/mL; MIC (Streptococcus pneumoniae [25]): 8 µg/mL; MIC (Streptococcus pneumoniae [26]): 4 µg/mL (≈ 12.1 µM); MIC (Streptococcus pneumoniae [27]): 1 µg/mL; MIC (Streptococcus pneumoniae [28]): 8 µg/mL (≈ 24.1 µM) |
| CC[n+]1c(-c2ccccc2)c2cc(N)ccc2c2ccc(N)cc21.[Br-] [HOMIDIUM BROMIDE] | 0.12 µg/mL | 0.25 µg/mL | 0.5 µg/mL | 4 µg/mL | 0.5 µg/mL | 8 µg/mL | 0.5 µg/mL | 0.5 µg/mL | 0.5 µg/mL | 1 µg/mL | 0.5 µg/mL | 8 µg/mL | 8 µg/mL | 0.25 µg/mL | 0.5 µg/mL | 0.5 µg/mL | 0.5 µg/mL | 0.5 µg/mL | 0.5 µg/mL | 0.5 µg/mL | MIC (Streptococcus pneumoniae [10]): 1 µg/mL; MIC (Streptococcus pneumoniae [21]): 0.5 µg/mL; MIC (Streptococcus pneumoniae [22]): 1 µg/mL; MIC (Streptococcus pneumoniae [23]): 0.5 µg/mL; MIC (Streptococcus pneumoniae [24]): 0.5 µg/mL; MIC (Streptococcus pneumoniae [25]): 1 µg/mL; MIC (Streptococcus pneumoniae [26]): 0.5 µg/mL; MIC (Streptococcus pneumoniae [27]): 0.5 µg/mL; MIC (Streptococcus pneumoniae [28]): 4 µg/mL |

Source: ChEMBL document CHEMBL1687824, “Overexpression of patA and patB, which encode ABC transporters, is associated with fluoroquinolone resistance in clinical isolates of Streptococcus pneumoniae” (2011)
